# Source: ChEMBL document CHEMBL3585302, “Synthesis and antibacterial activities of cadiolides A, B and C and analogues” (Bioorg Med Chem, 2015)
# Active and inactive are the calls of the source. The calls are words filed in the database; no cut-off is given here.
# Tested on: Bacillus subtilis
# Assay: Antibacterial activity against Bacillus subtilis CECT 35 assessed as inhibition of microbial growth at 125 ug/ml incubated for 18 hrs by 2-fold microtiter broth dilution method
# Format: functional, organism-based
# Conditions: not given
# Method in brief: (§1)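 Compounds in DMSO, ten 2-fold serial dilutions (125 down to 0.24 µg/mL tested). Bacteria at OD620 = 0.001 in Nutrient Broth mixed 1:1 with dilutions. Incubated overnight (18 h) at 28°C or 37°C according to strain. Growth read turbidimetrically at OD620. MIC is the lowest concentration giving complete growth inhibition. Triplicate runs. Tetracycline as reference.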
row,Structure (SMILES),growth inhibition (GI)
1,COc1ccc(C2=C(C(=O)c3ccc(O)c(Br)c3)C(=O)O/C2=C\c2ccc(O)c(Br)c2)cc1Br,inactive
2,COc1c(Br)cc(C2=C(C(=O)c3cc(Br)c(O)c(Br)c3)C(=O)O/C2=C\c2cc(Br)c(O)c(Br)c2)cc1Br,inactive

# Tested on: Bacillus cereus
# Assay: Antibacterial activity against Bacillus cereus CECT 148 assessed as inhibition of microbial growth at 125 ug/ml incubated for 18 hrs by 2-fold microtiter broth dilution method
# Format: functional, organism-based
# Conditions: not given
# Method in brief: as §1
row,Structure (SMILES),growth inhibition (GI)
1,COc1ccc(C2=C(C(=O)c3ccc(O)c(Br)c3)C(=O)O/C2=C\c2ccc(O)c(Br)c2)cc1Br,inactive
2,COc1c(Br)cc(C2=C(C(=O)c3cc(Br)c(O)c(Br)c3)C(=O)O/C2=C\c2cc(Br)c(O)c(Br)c2)cc1Br,inactive

# Tested on: Enterococcus faecalis
# Assay: Antibacterial activity against Enterococcus faecalis CECT 481 assessed as inhibition of microbial growth at 125 ug/ml incubated for 18 hrs by 2-fold microtiter broth dilution method
# Format: functional, organism-based
# Conditions: not given
# Method in brief: as §1
row,Structure (SMILES),growth inhibition (GI)
1,COc1ccc(C2=C(C(=O)c3ccc(O)c(Br)c3)C(=O)O/C2=C\c2ccc(O)c(Br)c2)cc1Br,inactive
2,COc1c(Br)cc(C2=C(C(=O)c3cc(Br)c(O)c(Br)c3)C(=O)O/C2=C\c2cc(Br)c(O)c(Br)c2)cc1Br,inactive

# Tested on: Escherichia coli
# Assay: Antibacterial activity against Escherichia coli CECT 405 assessed as inhibition of microbial growth at 125 ug/ml incubated for 18 hrs by 2-fold microtiter broth dilution method
# Format: functional, organism-based
# Conditions: not given
# Method in brief: as §1
row,Structure (SMILES),growth inhibition (GI)
1,COc1ccc(C2=C(C(=O)c3ccc(O)c(Br)c3)C(=O)O/C2=C\c2ccc(O)c(Br)c2)cc1Br,inactive
2,COc1c(Br)cc(C2=C(C(=O)c3cc(Br)c(O)c(Br)c3)C(=O)O/C2=C\c2cc(Br)c(O)c(Br)c2)cc1Br,inactive

# Tested on: Escherichia coli
# Assay: Antibacterial activity against Escherichia coli CECT 100 assessed as inhibition of microbial growth at 125 ug/ml incubated for 18 hrs by 2-fold microtiter broth dilution method
# Format: functional, organism-based
# Conditions: not given
# Method in brief: as §1
row,Structure (SMILES),growth inhibition (GI)
1,COc1ccc(C2=C(C(=O)c3ccc(O)c(Br)c3)C(=O)O/C2=C\c2ccc(O)c(Br)c2)cc1Br,inactive
2,COc1c(Br)cc(C2=C(C(=O)c3cc(Br)c(O)c(Br)c3)C(=O)O/C2=C\c2cc(Br)c(O)c(Br)c2)cc1Br,inactive

# Tested on: Salmonella typhi
# Assay: Antibacterial activity against Salmonella typhi CECT 409 assessed as inhibition of microbial growth at 125 ug/ml incubated for 18 hrs by 2-fold microtiter broth dilution method
# Format: functional, organism-based
# Conditions: Salmonella enterica subsp. enterica serovar Typhi
# Method in brief: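 Compounds in DMSO, ten 2-fold serial dilutions (125 down to 0.24 µg/mL), mixed 1:1 with bacteria in Nutrient Broth at OD620 = 0.001. Incubated overnight (18 h) at 28 or 37 °C depending on strain. Growth read turbidimetrically at OD620; MIC is the lowest concentration completely inhibiting growth, per CLSI. Triplicate runs; tetracycline reference.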
row,Structure (SMILES),growth inhibition (GI)
1,COc1ccc(C2=C(C(=O)c3ccc(O)c(Br)c3)C(=O)O/C2=C\c2ccc(O)c(Br)c2)cc1Br,inactive
2,COc1c(Br)cc(C2=C(C(=O)c3cc(Br)c(O)c(Br)c3)C(=O)O/C2=C\c2cc(Br)c(O)c(Br)c2)cc1Br,inactive

# Tested on: Pectobacterium carotovorum
# Assay: Antibacterial activity against Erwinia carotovora CECT 225 assessed as inhibition of microbial growth at 125 ug/ml incubated for 18 hrs by 2-fold microtiter broth dilution method
# Format: functional, organism-based
# Conditions: not given
# Method in brief: as §1
row,Structure (SMILES),growth inhibition (GI)
1,COc1ccc(C2=C(C(=O)c3ccc(O)c(Br)c3)C(=O)O/C2=C\c2ccc(O)c(Br)c2)cc1Br,inactive
2,COc1c(Br)cc(C2=C(C(=O)c3cc(Br)c(O)c(Br)c3)C(=O)O/C2=C\c2cc(Br)c(O)c(Br)c2)cc1Br,inactive

# Tested on: Staphylococcus aureus
# Assay: Antibacterial activity against Staphylococcus aureus CECT 86 assessed as inhibition of microbial growth at 125 ug/ml incubated for 18 hrs by 2-fold microtiter broth dilution method
# Format: functional, organism-based
# Conditions: not given
# Method in brief: as §1
row,Structure (SMILES),growth inhibition (GI)
1,COc1ccc(C2=C(C(=O)c3ccc(O)c(Br)c3)C(=O)O/C2=C\c2ccc(O)c(Br)c2)cc1Br,inactive
2,COc1c(Br)cc(C2=C(C(=O)c3cc(Br)c(O)c(Br)c3)C(=O)O/C2=C\c2cc(Br)c(O)c(Br)c2)cc1Br,inactive
